Assay [1] relates to SK-BR-3. Description: Antiproliferative activity against human SKBR3 cells after 72 hrs by MTS/PMS assay. Format: functional, cell-based. To be noted: SK-BR-3, 72 h. The method in brief:
(§1)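 Cells grown in medium with non-essential amino acids, 2 mM L-glutamine, streptomycin, penicillin and 10% FBS at 37 °C, 5% CO2; seeded 2000/well, attached overnight. Test agent added over a concentration range in DMSO (1% final), 72 h exposure. Viable cells counted by MTS/PMS read-out against 1% DMSO wells as 100% proliferation. IC50 taken as mean ± SD of at least two separate experiments, each in triplicate.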

Assay [2] concerns MCF7. Description: Antiproliferative activity against human MCF7 cells after 72 hrs by MTS/PMS assay. The conditions noted are these: MCF7, 72 h. Format: functional, cell-based. In short, it runs like this: as §1
A short description of assay [3]: Antiproliferative activity against human PC3MM2 cells after 72 hrs by MTS/PMS assay. Format: functional, cell-based. The conditions noted are these: PC3MM2, 72 h. In short, it runs like this: as §1
Assay [4] deals with A549. As to the kind of experiment: Antiproliferative activity against human A549 cells after 72 hrs by MTS/PMS assay. The assay is classed as functional, cell-based. The conditions noted are these: A549, 72 h. In short, it runs like this: as §1
In assay [5] the test system is HT-29. Description: Antiproliferative activity against human HT-29 cells after 72 hrs by MTS/PMS assay. The assay is classed as functional, cell-based. The conditions noted are these: HT-29, 72 h. The method in brief: as §1
The target of assay [6] is T1, Heat shock protein HSP90 (Homo sapiens) (UniProt P07900+P08238). Description: Inhibition of Hsp90 in human MCF7 cells assessed as induction of Her2 degradation at 5 fold IC50 after 24 hrs by Western blot method. Format: cell-based. In short, it runs like this: (§2)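 MCF-7 cells treated 24 h with compound in DMSO (1% final); geldanamycin 500 nM served as positive control and DMSO as vehicle control. Cells harvested in cold PBS and lysed 1 h on ice in RIPA with 1 mM PMSF, 2 mM orthovanadate and protease inhibitors. Lysates clarified 14,000g, 15 min, 4 °C. Protein (20 µg, BCA) resolved under reducing conditions and blotted on PVDF for Her2, Raf and Akt, with actin as loading control. Detection by HRP secondary antibody and chemiluminescence.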
On the technique in general: In western blotting, separated proteins are transferred to a membrane and probed.

Assay [7] has as its target T1, Heat shock protein HSP90 (Homo sapiens). Description: Inhibition of Hsp90 in human MCF7 cells assessed as induction of Her2 degradation at 0.5 fold IC50 after 24 hrs by Western blot method. The assay is classed as cell-based. In short, it runs like this:
as §2

Assay [8] shares this target. As to the kind of experiment: Inhibition of Hsp90 in human MCF7 cells assessed as induction of Raf degradation at 5 fold IC50 after 24 hrs by Western blot method. The assay is classed as cell-based. In short, it runs like this: as §2
Assay [9] has the same target. Description: Inhibition of Hsp90 in human MCF7 cells assessed as induction of Raf degradation at 0.5 fold IC50 after 24 hrs by Western blot method. The assay is classed as cell-based. In short, it runs like this:
as §2

The target is the same in assay [10]. As to the kind of experiment: Inhibition of Hsp90 in human MCF7 cells assessed as induction of Akt degradation at 5 fold IC50 after 24 hrs by Western blot method. Format: cell-based. The method in brief:
as §2

Assay [11] has the same target. Description: Inhibition of Hsp90 in human MCF7 cells assessed as induction of Akt degradation at 0.5 fold IC50 after 24 hrs by Western blot method. The assay is classed as cell-based. In short, it runs like this:
as §2

For orientation: IC50 means the concentration that inhibits the measured activity by half. Low readings indicate greater potency in that assay, high ones weaker potency in that assay.

SMILES strings stand for the structures. The source made the active and inactive calls. The calls are words filed in the database; no cut-off is given here.

Turning to `COc1ccc(C(=O)Nc2cc3ccc(O[C@@H]4OC(C)(C)[C@H](OC)[C@@H](O)[C@H]4O)c(OC)c3oc2=O)cc1-c1cc(C(=O)Nc2cc3ccc(O[C@@H]4OC(C)(C)[C@H](OC)[C@@H](O)[C@H]4O)c(OC)c3oc2=O)ccc1OC`, the IC50 in [1] amounted to 0.91 µM; in assay [2], 0.88 µM; in assay [3], 0.27 µM; in [4], 0.21 µM; in assay [5], 0.27 µM. Besides, the inhibition entry in assay [6], in assay [7], in [8], in assay [9], in [10] and in assay [11] was “Active” in each case.

As to `COc1cc(C(=O)Nc2cc3ccc(O[C@@H]4OC(C)(C)[C@H](OC)[C@@H](O)[C@H]4O)c(C)c3oc2=O)cc(-c2cc(OC)cc(C(=O)Nc3cc4ccc(O[C@@H]5OC(C)(C)[C@H](OC)[C@@H](O)[C@H]5O)c(C)c4oc3=O)c2)c1`, the IC50 in assay [1] stood at 1.95 µM; in assay [2], 1.85 µM; in [3] it was 12.5 µM; in assay [4], 28.9 µM; in assay [5] it was 11.7 µM.

Regarding `COc1ccc(C(=O)Nc2cc3ccc(O[C@@H]4OC(C)(C)[C@H](OC)[C@@H](O)[C@H]4O)c(C)c3oc2=O)cc1-c1cc(C(=O)Nc2cc3ccc(O[C@@H]4OC(C)(C)[C@H](OC)[C@@H](O)[C@H]4O)c(C)c3oc2=O)ccc1OC`, the IC50 stood at 1.16 µM in assay [1]; 0.76 µM in assay [2]; 36.7 µM in assay [3]; 35.4 µM in [4]; 36.5 µM in [5]. In addition, the inhibition result in assay [6], in assay [7], in assay [8], in [9], in assay [10] and in [11] was “Active” each time.

`Cc1c(OCCCN(C)C)ccc2cc(NC(=O)C/C=C/CC(=O)Nc3cc4ccc(OCCCN(C)C)c(C)c4oc3=O)c(=O)oc12`: the IC50 in [1] stood at 0.46 µM; in [2], 0.84 µM; in assay [3], 15.2 µM; in assay [4] it was 19.4 µM; in [5], 12.2 µM. Besides, the inhibition entry in assay [6], in assay [7], in assay [8], in [9], in assay [10] and in [11] was “inactive” throughout.

On to `Cc1c(OC2CCN(C)CC2)ccc2cc(NC(=O)CCCCCCC(=O)Nc3cc4ccc(OC5CCN(C)CC5)c(C)c4oc3=O)c(=O)oc12`, for which the IC50 in [1] was determined as 1.19 µM; in assay [2] it was 2.82 µM; in [3], 13.8 µM; in [4], 30.4 µM; in [5], 26.3 µM.

For `Cc1c(OC2CCN(C)CC2)ccc2cc(NC(=O)CCCCCCCCC(=O)Nc3cc4ccc(OC5CCN(C)CC5)c(C)c4oc3=O)c(=O)oc12`, the IC50 is 2.84 µM in assay [1]; 3.68 µM in assay [2]; 10.2 µM in [3]; 13.2 µM in [4]; 3.9 µM in assay [5].

For `Cc1c(OC2CCN(C)CC2)ccc2cc(NC(=O)CC/C=C/CCC(=O)Nc3cc4ccc(OC5CCN(C)CC5)c(C)c4oc3=O)c(=O)oc12`, the IC50 in [1] amounted to 0.15 µM; in assay [2] it was 0.27 µM; in [3], 4.19 µM; in [4], 5.54 µM; in [5] it was 0.05 µM. Moreover, the inhibition result in assay [6], in [7], in assay [8], in [9], in [10] and in [11] was “Active” throughout.

`COc1cc2cc(NC(=O)CC/C=C/CCC(=O)Nc3cc4cc(OC)c(OC5CCN(C)CC5)c(C)c4oc3=O)c(=O)oc2c(C)c1OC1CCN(C)CC1`: the IC50 in assay [1] is 1.1 µM; in [2] it was 1.31 µM; in [3], 4.86 µM; in [4], 1.44 µM. Besides, the inhibition entry in assay [6], in assay [7], in assay [8], in assay [9], in assay [10] and in [11] was “Active” in each case.

As to `Cc1c(OC2CCN(C)CC2)ccc2cc(NC(=O)CCC/C=C/CCCC(=O)Nc3cc4ccc(OC5CCN(C)CC5)c(C)c4oc3=O)c(=O)oc12`, the IC50 in assay [1] amounted to 0.89 µM; in assay [2] it was 0.63 µM; in [3], 0.44 µM; in assay [4] it was 0.22 µM; in [5], 0.24 µM. Further, the inhibition entry in assay [6] and in [7] was “inactive” each time. The inhibition entry in [8], in assay [9], in [10] and in assay [11] was “Active” in each case.

Regarding `COc1ccc(C(=O)Nc2cc3ccc(OCCCN(C)C)c(C)c3oc2=O)cc1-c1cc(C(=O)Nc2cc3ccc(OCCCN(C)C)c(C)c3oc2=O)ccc1OC`, the IC50 in [1] turned out to be 9.5 µM; in assay [2] it was 11.7 µM; in assay [3] it was 52.3 µM; in [4] it was 93.5 µM; in assay [5], 62.7 µM.

With `Cc1c(OC2CCN(C)CC2)ccc2cc(NC(=O)C/C=C/CC(=O)Nc3cc4ccc(OC5CCN(C)CC5)c(C)c4oc3=O)c(=O)oc12`, the IC50 in assay [1] was 0.18 µM; in [2] it was 0.29 µM; in [3], 7.51 µM; in [4] it was 21.5 µM; in assay [5], 7.1 µM. The inhibition result in assay [6], in [7], in assay [8], in [9], in assay [10] and in assay [11] was “Active” in each case.

The values above are taken from ChEMBL document CHEMBL1821679, “Targeting the heat shock protein 90 dimer with dimeric inhibitors” (J Med Chem, 2011).
